In ChEMBL document CHEMBL2439963, “Synthetic trimethyllysine receptors that bind histone 3, trimethyllysine 27 (H3K27me3) and disrupt its interaction with the epigenetic reader protein CBX7” (Bioorg Med Chem, 2013):

Assays:
[1] = Inhibition of synthetic H3K27me3 peptide interaction to CBX7 after 15 mins by fluorescence polarization assay
Outline: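 Calixarene was added at 0–10 mM, dissolved in water with 4 equiv NaOH. Incubated 15 min in the dark and read at ex 450/em 530 nm. mP was normalized to % complex, IC50 taken from a sigmoidal fit, triplicates averaged.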

[2] = Displacement of calixarene-LCG from synthetic H3K27me3 peptide
Outline: (§1)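 Competitive lucigenin displacement: 0.5 µM lucigenin plus 1.25 µM calixarene in 0.01 M phosphate buffer pH 7.4, titrated with Ac-capped peptide (H3K27 0–1.5 mM; H3K27me3 0–0.5 mM). Emission read at λex 369 nm, λem 485 nm. Kd fitted by cubic competitive binding equations, with host–dye constant fixed from the prior direct titration. Duplicate determinations averaged.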

[3] = Displacement of calixarene-LCG from synthetic H3K27 peptide; outline: as §1
[4] = Displacement of calixarene-LCG from synthetic H3K27 peptide by isothermal titration calorimetry analysis
[5] = Displacement of calixarene-LCG from synthetic H3K27me3 peptide by isothermal titration calorimetry analysis

| SMILES | IC50 [1] [µM] | Kd [2] [µM] | Kd [3] [µM] | Kd [4] [µM] | Kd [5] [µM] |
| --- | --- | --- | --- | --- | --- |
| O=S(=O)(O)c1cc2c(O)c(c1)Cc1cc(S(=O)(=O)O)cc(c1O)Cc1cc(S(=O)(=O)O)cc(c1O)Cc1cc(S(=O)(=O)O)cc(c1O)C2 | 2500 | 5.4 | 220 | – | – |
| NC(=O)c1ccc(-c2cc3c(O)c(c2)Cc2cc(S(=O)(=O)O)cc(c2O)Cc2cc(S(=O)(=O)O)cc(c2O)Cc2cc(S(=O)(=O)O)cc(c2O)C3)cc1 | 590 | 1.86 | 23 | – | – |
| COc1cccc(-c2cc3c(O)c(c2)Cc2cc(S(=O)(=O)O)cc(c2O)Cc2cc(S(=O)(=O)O)cc(c2O)Cc2cc(S(=O)(=O)O)cc(c2O)C3)c1OC | 1700 | 2.13 | 25 | – | – |
| O=S(=O)(O)c1cc2c(O)c(c1)Cc1cc(S(=O)(=O)O)cc(c1O)Cc1cc(S(=O)(=O)O)cc(c1O)Cc1cc(-c3ccccc3)cc(c1O)C2 | 510 | 0.75 | 19 | 51.4 | 4.03 |
| Cc1ccc(S(=O)(=O)Nc2cc3c(O)c(c2)Cc2cc(S(=O)(=O)O)cc(c2O)Cc2cc(S(=O)(=O)O)cc(c2O)Cc2cc(S(=O)(=O)O)cc(c2O)C3)cc1 | > 2000 | > 100 | > 100 | – | – |
| O=S(=O)(O)c1cc2c(O)c(c1)Cc1cc(S(=O)(=O)O)cc(c1O)Cc1cc(S(=O)(=O)O)cc(c1O)Cc1cc(Br)cc(c1O)C2 | 470 | 0.7 | 13.3 | – | – |
| O=[N+]([O-])c1cc2c(O)c(c1)Cc1cc(S(=O)(=O)O)cc(c1O)Cc1cc(S(=O)(=O)O)cc(c1O)Cc1cc(S(=O)(=O)O)cc(c1O)C2 | > 5000 | 10 | 30 | – | – |

The next compounds have a lower IC50 [1] than those just listed; values first:

| IC50 [1] [µM] | Kd [2] [µM] | Kd [3] [µM] | Kd [4] [µM] | Kd [5] [µM] | SMILES |
| --- | --- | --- | --- | --- | --- |
| 370 | 0.88 | 11.3 | – | – | N#Cc1ccc(-c2cc3c(O)c(c2)Cc2cc(S(=O)(=O)O)cc(c2O)Cc2cc(S(=O)(=O)O)cc(c2O)Cc2cc(S(=O)(=O)O)cc(c2O)C3)cc1 |
| 360 | 0.78 | 20 | – | – | COc1ccc(-c2cc3c(O)c(c2)Cc2cc(S(=O)(=O)O)cc(c2O)Cc2cc(S(=O)(=O)O)cc(c2O)Cc2cc(S(=O)(=O)O)cc(c2O)C3)cc1 |
| 230 | 0.34 | 2.7 | – | – | Cc1ccc(-c2cc3c(O)c(c2)Cc2cc(S(=O)(=O)O)cc(c2O)Cc2cc(S(=O)(=O)O)cc(c2O)Cc2cc(S(=O)(=O)O)cc(c2O)C3)cc1 |
